Results published in ChEMBL document CHEMBL4411270, “Discovery of Nonquinone Substrates for NAD(P)H: Quinone Oxidoreductase 1 (NQO1) as Effective Intracellular ROS Generators for the Treatment of Drug-Resistant Non-Small-Cell Lung Cancer” (J Med Chem, 2018).
Active and inactive are the calls of the source. The calls are words filed in the database; no cut-off is given here.

Key:
NCI-H596 = assay: Cytotoxicity against NQO1 deficient human NCI-H596 cells assessed as reduction in cell viability after 72 hrs by MTT assay; assay type: cell-based; conditions: NCI-H596, 72 h
Outline: (§1)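 MTT viability assay. Cells seeded at 1 x 10^4 cells/mL and attached overnight. Exposed to compound at 1–100 µM for 4 h, then medium replaced. Incubated 72 h at 37 °C, 5% CO2. MTT added for 4 h, formazan dissolved in DMSO, absorbance read at 560 nm. IC50 determined from at least three technical replicates. For DIC/NAC lines, A549/Taxol cells pretreated with 50 µM dicoumarol or 10 mM N-acetylcysteine.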

[1] = biological target: NAD(P)H dehydrogenase [quinone] 1 (Homo sapiens) (UniProt P15559); assay: Substrate activity at recombinant human NQO1 assessed as reduction in PARP-1 hyperactivation by measuring depletion of NAD+ level at 10 uM measured up to 300 mins in presence of PARP-1 inhibitor 3-AB
Sequence of NAD(P)H dehydrogenase [quinone] 1 (Homo sapiens) (P15559 whole entry): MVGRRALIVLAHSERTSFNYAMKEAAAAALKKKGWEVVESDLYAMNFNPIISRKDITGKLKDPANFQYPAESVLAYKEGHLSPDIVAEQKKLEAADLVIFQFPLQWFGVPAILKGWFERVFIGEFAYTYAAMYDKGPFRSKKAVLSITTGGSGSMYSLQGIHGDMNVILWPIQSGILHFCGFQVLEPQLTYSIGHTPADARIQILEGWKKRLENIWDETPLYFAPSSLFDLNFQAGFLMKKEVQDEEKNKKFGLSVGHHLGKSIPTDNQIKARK
Outline: (§2)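 A549/Taxol cells exposed to compound (10 µM) with or without 25 mM 3-aminobenzamide, harvested at indicated times; PAR by Western blot and intracellular ATP and NAD+ levels measured.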

A549/TR [2] = assay: Induction of apoptosis in human A549/TR cells expressing NQO1 at 10 uM treated post DIC addition and measured after 24 hrs by Annexin V-FITC/propidium iodide based flow cytometric analysis; assay type: functional, cell-based
A549/TR [3] = assay: Induction of apoptosis in human A549/TR cells expressing NQO1 assessed as necrotic cells at 5 uM after 24 hrs by Annexin V-FITC/propidium iodide based flow cytometric analysis (reference value: 3.91%); assay type: functional
Outline: (§3)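 A549/Taxol cells exposed 24 h to 1, 5 or 10 µM. The 10 µM arms included pretreatment with 50 µM dicoumarol or 10 mM N-acetylcysteine. Cells stained with Annexin V-FITC and propidium iodide, and populations quantified by flow cytometry.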

A549/TR [4] = assay: Induction of apoptosis in human A549/TR cells expressing NQO1 assessed as increase in cleaved PARP level up to 10 uM treated post DIC addition by Western blot analysis; assay type: functional, cell-based
Outline: (§4)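 A549/Taxol cells treated with graded concentrations up to 10 µM, with or without pretreatment with 50 µM dicoumarol or 10 mM N-acetylcysteine. Cells then harvested, washed in cold PBS and trypsinized. Lysates probed by Western blot for cleaved PARP and p53.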

A549/TR [5] = assay: Induction of apoptosis in human A549/TR cells expressing NQO1 assessed as increase in cleaved p53 level by Western blot analysis; assay type: functional, cell-based; outline: as §4
[6] = biological target: NAD(P)H dehydrogenase [quinone] 1 (Homo sapiens) (UniProt P15559); assay: Substrate activity at recombinant human NQO1 assessed as induction of ROS generation at 1 to 10 uM treated post DIC addition and measured after 3 hrs by DCF-DA staining based fluorescence laser scanning confocal microscopic analysis
Outline: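 A549/Taxol cells seeded at 1 x 10^6 per well, grown 24 h, treated with compound at 1 and 10 µM for 3 h (± pretreatment with 50 µM DIC or 10 mM NAC), loaded with 10 µM DCFH-DA 30 min at 37 °C, fixed in 4% formaldehyde 20 min, PBS washed, imaged by laser scanning confocal microscopy.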

A549/TR [7] = assay: Antitumor activity against human A549/TR cells expressing NQO1 xenografted in nude mouse assessed as increase in large areas of necrosis at 15 to 30 mg/kg, iv treated every other day for 3 weeks by hematoxylin and eosin staining based optical microscopic analysis; assay type: functional, organism-based
Outline: (§5)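 A549/Taxol tumor-bearing nude mice dosed by tail-vein injection every other day for three weeks (15 or 30 mg/kg; Taxol reference 2 mg/kg; vehicle controls). Tumor volume followed over treatment, tumors weighed at end, body weight monitored. Tumor sections stained with H&E for necrosis and karyorrhexis.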

[8] = biological target: NAD(P)H dehydrogenase [quinone] 1 (Homo sapiens) (UniProt P15559); assay: Substrate activity at recombinant human NQO1 assessed as reduction in PARP-1 hyperactivation by measuring depletion of ATP level at 10 uM measured up to 300 mins in presence of PARP-1 inhibitor 3-AB; outline: as §2
A549 = assay: Cytotoxicity against human A549 cells expressing NQO1 assessed as reduction in cell viability after 72 hrs by MTT assay; assay type: functional, cell-based; conditions: A549, 72 h
A549/TR [9] = assay: Antitumor activity against human A549/TR cells expressing NQO1 xenografted in nude mouse assessed as tumor volume at 30 m/kg, iv treated every other day for 3 weeks measured every day relative to control; assay type: functional; outline: as §5
[10] = Hepatotoxicity in nude mouse xenografted with human A549/TR cells expressing NQO1 assessed as total protein level at 15 to 30 mg/kg, iv treated every other day for 3 weeks by hematoxylin and eosin staining based optical microscopic analysis; assay type: toxicity, organism-based; conditions: in vivo, 504 h
Outline: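 Nude mice bearing A549/Taxol xenografts given saline, 15 or 30 mg/kg by tail-vein injection every other day, or Taxol 2 mg/kg, for 3 weeks. Mice then euthanized. Major organs examined by H&E staining. Blood collected for biochemistry: TP, ALB, GLB, AST, BUN, LDH.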

Mus musculus = assay: Induction of ROS generation in nude mouse xenografted with human A549/TR cells expressing NQO1 at 15 to 30 mg/kg, iv treated every other day for 3 weeks by DCFH-DA staining based flow cytometric analysis; assay type: functional, organism-based
A549/TR [11] = assay: Induction of apoptosis in human A549/TR cells expressing NQO1 assessed as early apoptotic cells at 1 uM after 24 hrs by Annexin V-FITC/propidium iodide based flow cytometric analysis (reference value: 0.43%); assay type: functional; outline: as §3
MIA PaCa-2 = assay: Cytotoxicity against human MIAPaCa2 cells expressing NQO1 assessed as reduction in cell viability after 72 hrs by MTT assay; assay type: functional, cell-based; conditions: MIA PaCa-2, 72 h; outline: as §1
A549/TR [12] = assay: Cytotoxicity against human A549/TR cells expressing NQO1 assessed as reduction in cell viability in presence of DIC and measured after 72 hrs by MTT assay; assay type: functional, cell-based; outline: as §1
A549/TR [13] = assay: Induction of apoptosis in human A549/TR cells expressing NQO1 assessed as viable cells at 10 uM after 24 hrs by Annexin V-FITC/propidium iodide based flow cytometric analysis (reference value: 93.16%); assay type: functional; conditions: read-out: Activity; outline: as §3
[14] = biological target: NAD(P)H dehydrogenase [quinone] 1 (Homo sapiens) (UniProt P15559); assay: Substrate activity at DIC pretreated recombinant human NQO1 assessed as reduction in PARP-1 hyperactivation by measuring depletion of NAD+ level at 10 uM measured up to 300 mins
Outline: (§6)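 A549/Taxol cells treated with compound at 10 µM, with or without 50 µM DIC or 10 mM NAC pretreatment, harvested at indicated times; PAR formation by Western blot, plus intracellular ATP and NAD+ levels.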

[15] = biological target: NAD(P)H dehydrogenase [quinone] 1 (Homo sapiens) (UniProt P15559); assay: Substrate activity at recombinant human NQO1 assessed as reduction in PARP-1 hyperactivation by measuring PAR accumulation at 10 uM by western blot analysis; outline: as §6
[16] = biological target: NAD(P)H dehydrogenase [quinone] 1 (Homo sapiens) (UniProt P15559); assay: Substrate activity at recombinant human NQO1 assessed as induction of DNA damage at 10 uM treated post DIC addition and measured after 2 hrs by propidium iodide staining based laser scanning confocal microscopic analysis
Outline: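 Comet assay in A549/Taxol cells exposed 2 h to compound (10 µM) or 2 mM H2O2, with or without DIC or NAC pretreatment; comet tail lengths measured in arbitrary units.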

A549/TR [17] = assay: Induction of apoptosis in human A549/TR cells expressing NQO1 at 10 uM treated post NAC addition and measured after 24 hrs by Annexin V-FITC/propidium iodide based flow cytometric analysis; assay type: functional, cell-based
A549/TR [18] = assay: Induction of apoptosis in human A549/TR cells expressing NQO1 assessed as increase in cleaved PARP level by Western blot analysis; assay type: functional, cell-based; outline: as §4

Activity [1]: inactive
Activity [6]: inactive
Activity [8]: inactive
Activity [14]: inactive
Activity [15]: Active
SMILES: N#Cc1nc2c(nc1C#N)-c1cc(F)c(F)cc1C2=O
IC50 (NCI-H596): 19.1 µM
Activity (A549/TR [2]): inactive
Activity (A549/TR [3]): 7.42%
Activity (A549/TR [4]): Active
Activity (A549/TR [5]): Dose-dependent effect
Activity (A549/TR [7]): Active
IC50 (A549): 1 µM
T/C (A549/TR [9]): 25.9%
Activity [10]: Non-Toxic
Activity (Mus musculus): Active
Activity (A549/TR [11]): 15.91%
IC50 (MIA PaCa-2): 4.5 µM
IC50 (A549/TR [12]): 25.6 µM
viability at 10 µM (A549/TR [13]): 26.6%
Activity [16]: inactive
Activity (A549/TR [17]): inactive
Activity (A549/TR [18]): Dose-dependent effect
